According to ChEMBL document CHEMBL1156509, “Survival in the presence of antifungals: genome-wide expression profiling of Aspergillus niger in response to sublethal concentrations of caspofungin and fenpropimorph” (2007):
The source made the active and inactive calls.

What was measured:
[1] = test system: Aspergillus niger; test: Antifungal activity against Aspergillus niger JvD1.1 at 104.2 ug/mL by microtiter plate; assay type: functional, organism-based
Summary of the method: (§1)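 Reporter conidia (2×10^4 per well) were pre-grown 6 h at 37 °C in 2× CM in glass-bottom plates. An equal volume of a 2-fold dilution series (seven concentrations) was added, then 3 h at 30 °C. Medium was discarded and adherent germlings imaged. Growth inhibition was scored 0/1/2 from hyphal length.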

[2] = test system: Aspergillus niger; test: Induction of GFP tagged PagsA-H2B expression in Aspergillus niger RD6.47 at 104.2 ug/mL by fluorescence microscopy; assay type: functional, organism-based
Summary of the method: (§2)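 agsA promoter-GFP reporters, cytoplasmic (JvD1.1) or nuclear H2B-targeted (RD6.47). Germlings pre-grown 6 h at 37 °C in 2× CM, exposed 3 h at 30 °C to seven 2-fold dilutions. GFP levels were scored by fluorescence microscopy as 0 (basal), 1 (intermediate) or 2 (high). Controls: gpdA-H2B-GFP strain MA26.1 (positive), N402 (negative).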

[3] = test system: Aspergillus niger; test: Induction of GFP tagged PagsA expression in Aspergillus niger JvD1.1 at 104.2 ug/mL by fluorescence microscopy; assay type: functional, organism-based; summary of the method: as §2
[4] = test system: Aspergillus niger; test: Antifungal activity against Aspergillus niger RD6.47 at 104.2 ug/mL by microtiter plate; assay type: functional, organism-based; summary of the method: as §1
[5] = test system: Aspergillus niger; test: Effect on morphological changes in Aspergillus niger N402 germlings assessed as increase in germ tube; assay type: functional, organism-based
Summary of the method: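 Bioreactor: 5×10^9 N402 conidia in 5 l fermentation medium, pH 3 controlled, 37 °C, 250 rpm. Compound in water (or water alone) added at 5 h, then 1 h further cultivation. At least 200 germlings per run were counted for germ tubes per germling and subapical branches. Mean ± S.D. from two independent runs.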

[6] = test system: Aspergillus niger; test: Effect on morphological changes in Aspergillus niger N402 germlings assessed as germ tube elongation and branching at 5 ng/mL after 5 hrs; assay type: functional, organism-based
Summary of the method: (§3)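 Compound or water control was added, then 1 h more at 37 °C. Adherent germlings were scored by microscopy, at least 50 per sample, as branched or unbranched. Branching index = branched/total germlings.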

[7] = test system: Aspergillus niger; test: Effect on morphological changes in Aspergillus niger N402 germlings assessed as tip swelling at 0.9 ug/mL after 5 hrs; assay type: functional, organism-based
[8] = test system: Aspergillus niger; test: Induction of crhD gene expression in Aspergillus niger by microarray analysis relative to control; assay type: functional
Summary of the method: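 A. niger N402 conidia (5×10^9) grown in 5 L fermentation medium in a bioreactor at 37 °C, pH 3, 250 rpm. Drug in distilled H2O or H2O alone added at 5 h; mycelium harvested by filtration 1 h later and frozen in liquid nitrogen. cRNA hybridized to Affymetrix A. niger GeneChips, two independent bioreactor runs per condition; normalized, ≥1.5-fold change at p 0.05 cutoff.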

[9] = test system: Aspergillus niger; test: Effect on morphological changes in Aspergillus niger N402 germlings assessed as germ tube elongation and branching at 0.9 ug/mL after 5 hrs; assay type: functional, organism-based; summary of the method: as §3
[10] = test system: Aspergillus niger; test: Induction of agsA expression in Aspergillus niger N402 germlings; assay type: functional, organism-based
Summary of the method: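 RNA from 1 h-treated N402 bioreactor germlings (5 h pre-growth, FM pH 3, 37 °C) was hybridised to A. niger Affymetrix arrays, biological duplicate. Data were normalised; differential expression was taken as at least 1.5-fold change with p cutoff 0.05. Northern blots on the same RNA were used for validation.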

[11] = test system: Aspergillus niger; test: Effect on morphological changes in Aspergillus niger N402 germlings assessed as tip swelling at 5 ng/mL after 5 hrs; assay type: functional, organism-based
[12] = test system: Aspergillus niger; test: Effect on increase sub apical branching in Aspergillus niger N402 germlings assessed as branching index at 5 ug/mL after 5 hrs; assay type: functional; summary of the method: as §3
[13] = test system: Aspergillus niger; test: Effect on morphological changes in Aspergillus niger N402 germlings assessed as germ tube elongation and branching at 5 ug/mL after 5 hrs; assay type: functional, organism-based; summary of the method: as §3
[14] = test system: Aspergillus niger; test: Effect on morphological changes in Aspergillus niger N402 germlings assessed as tip swelling at 5 ug/mL after 5 hrs; assay type: functional, organism-based
[15] = test system: Aspergillus niger; test: Effect on morphological changes in Aspergillus niger N402 germlings assessed as branching index at 50 ug/mL; assay type: functional

In the case of `CCCCNC(=O)n1c(NC(=O)OC)nc2ccccc21`, the Activity [1] is reported as “Active”, the Activity [2] is reported as “inactive” and the Activity [3] is reported as “inactive”. The Activity [4] was “Active”.

`Fc1ccc([C@]2(Cn3cncn3)O[C@H]2c2ccccc2Cl)cc1` was tested, and the Activity [1] was “inactive”, the Activity [2] was “inactive” and the Activity [3] was “inactive”. For the same molecule, the Activity [4] was “inactive”.

`CC(Cc1ccc(C(C)(C)C)cc1)CN1C[C@@H](C)O[C@@H](C)C1` (stereo partly drawn) [FENPROPIMORPH] was tested, and the Activity [5] was “Active”, the Activity [1] was “Active” and the Activity [6] was “Active”. The Activity [7] was “Active”, the “fold change (FC)” value [8] was 1.51 and the Activity [9] was “Active”. The Activity [10] was “Active”, the Activity [2] was “Active” and the Activity [11] was “Active”. For the same molecule, the Activity [12] was 33%, the Activity [3] was “Active” and the Activity [13] was “Active”. For the same molecule, the Activity [14] was “Active”, the Activity [15] was 30.5% and the Activity [4] was “Active”.
